# pIC50: −log10 of the molar value. Calls of active or inactive are those of the source. No cut-off for these calls is given here.
# What was measured:
# [1] = target: T1, Potassium voltage-gated channel subfamily A member 3 (Homo sapiens, UniProt P22001); assay: Inhibition of human Kv1.3 expressed in Xenopus laevis Oocyte cells at 10 uM by manual patch clamp method relative to control; assay type: cell-based
# How it was run: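 Human Kv1.3 cRNA injected into defolliculated Xenopus oocytes. Two-electrode voltage clamp 1–4 days later at 18–22 °C in ND96 (pH 7.5). Currents evoked by 1 s depolarizations, with inhibition read at the 0 mV step. Compounds from DMSO stock at ≤0.5% DMSO, either single 10 μM or rising concentrations fitted with the Hill equation for IC50.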
# [2] = target: T1, Potassium voltage-gated channel subfamily A member 3; assay: Inhibition of Kv1.3 (unknown origin) expressed in human PBMC derived PHA-activated T-lymphocyte cells assessed as reduction in total outward potassium current at 5 uM by patch clamp electrophysiology method; assay type: cell-based
# How it was run: (§1)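 Whole-cell recording on PBMC stimulated 5 days with PHA-L (240 ng/mL); about 90% of cells CD3⁺. Large cells chosen; cells with currents ≤500–600 pA discarded. Bath in mM: 130 NaCl, 5 KCl, 2 CaCl₂, 2 MgCl₂, 10 HEPES, 5 glucose, pH 7.4; pipette KF-based with 11 EGTA, pH 7.2. Leak-subtracted two-step outward K⁺ current. Single concentration 5 μM, or 0.05 nM–50 μM for curves; peak normalized to control.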
# T-cell [3] = assay: Inhibition of anti-CD3 stimulated human T cell proliferation incubated for 15 to 30 mins in presence of IL-2 by 3H-thymidine uptake assay; assay type: functional, cell-based
# [4] = target: T1, Potassium voltage-gated channel subfamily A member 3; assay: Inhibition of Kv1.3 (unknown origin) expressed in PBMC derived PHA-activated T-lymphocyte cells incubated for 5 days by manual patch clamp method; assay type: cell-based; how it was run: as §1
# hERG (KCNH2) = hERG (KCNH2) (Homo sapiens, UniProt Q12809); assay: Inhibition of hERG overexpressed in HEK293 cells at 5 uM relative to control; assay type: toxicity, cell-based; conditions: HEK293 cells overexpressing hERG
# hERG (KCNH2), sequence (Q12809 whole entry): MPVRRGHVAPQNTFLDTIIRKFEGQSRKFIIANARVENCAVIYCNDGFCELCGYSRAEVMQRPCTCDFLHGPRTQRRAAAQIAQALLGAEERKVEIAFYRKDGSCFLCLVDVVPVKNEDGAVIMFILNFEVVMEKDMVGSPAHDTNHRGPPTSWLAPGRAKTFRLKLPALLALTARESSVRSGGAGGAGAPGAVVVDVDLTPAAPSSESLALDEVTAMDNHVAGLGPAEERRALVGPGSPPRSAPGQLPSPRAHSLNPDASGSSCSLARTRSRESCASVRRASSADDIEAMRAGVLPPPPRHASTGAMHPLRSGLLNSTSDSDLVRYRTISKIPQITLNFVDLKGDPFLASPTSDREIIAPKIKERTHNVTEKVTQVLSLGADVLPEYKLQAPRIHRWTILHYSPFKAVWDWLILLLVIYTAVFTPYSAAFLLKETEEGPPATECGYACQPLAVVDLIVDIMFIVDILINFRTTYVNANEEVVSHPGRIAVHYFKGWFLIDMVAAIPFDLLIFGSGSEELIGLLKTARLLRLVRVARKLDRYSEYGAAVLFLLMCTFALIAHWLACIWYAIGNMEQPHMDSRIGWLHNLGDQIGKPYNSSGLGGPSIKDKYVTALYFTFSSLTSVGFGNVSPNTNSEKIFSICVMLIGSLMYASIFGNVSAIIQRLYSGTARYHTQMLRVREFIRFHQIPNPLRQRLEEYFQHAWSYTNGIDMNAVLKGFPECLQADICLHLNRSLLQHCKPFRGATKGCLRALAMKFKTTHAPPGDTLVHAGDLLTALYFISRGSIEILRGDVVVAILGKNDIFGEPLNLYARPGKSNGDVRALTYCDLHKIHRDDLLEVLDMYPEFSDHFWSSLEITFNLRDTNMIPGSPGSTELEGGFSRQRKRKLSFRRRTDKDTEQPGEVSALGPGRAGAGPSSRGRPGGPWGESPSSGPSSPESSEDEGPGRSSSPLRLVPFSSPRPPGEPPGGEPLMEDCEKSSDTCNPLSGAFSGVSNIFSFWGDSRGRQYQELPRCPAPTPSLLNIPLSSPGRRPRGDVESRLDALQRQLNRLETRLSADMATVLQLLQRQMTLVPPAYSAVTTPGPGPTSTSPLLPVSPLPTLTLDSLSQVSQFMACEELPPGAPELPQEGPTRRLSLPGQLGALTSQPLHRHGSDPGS
# [5] = target: T1, Potassium voltage-gated channel subfamily A member 3; assay: Inhibition of human Kv1.3 expressed in mouse LTK- cells by manual patch clamp electrophysiological recording; assay type: cell-based
# How it was run: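 Mouse Ltk⁻ fibroblasts in DMEM/10% horse serum transiently transfected with hKv1.3 plasmid plus eGFP marker, and recorded 24 h later. Whole-cell patch clamp at 20–23 °C. Compounds diluted from DMSO stocks with final DMSO ≤0.1%, with 0.1% DMSO as vehicle control. Normalized current plotted against concentration and fitted with the Hill equation for IC50; mean ± SEM, n = cells.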
# [6] = Aqueous solubility of compound in DMEM; assay type: physicochemical
# [7] = target: T1, Potassium voltage-gated channel subfamily A member 3; assay: Inhibition of Kv1.3 (unknown origin) expressed in Xenopus laevis Oocyte cell membrane by Electrophysiology recording; assay type: cell membranes
# [8] = target: T1, Potassium voltage-gated channel subfamily A member 3; assay: Inhibition of Kv1.3 (unknown origin) expressed in CHO cells incubated for 10 mins by 86Rb+ efflux assay; assay type: cell-based
# [9] = target: T1, Potassium voltage-gated channel subfamily A member 3; assay: Inhibition of Kv1.3 in human T-lymphocyte by electrophysiology recordings; assay type: cell-based; how it was run: as §1
# [10] = Thermodynamic solubility of the compound at pH 7.4 incubated for 24 hrs under shaking condition by HPLC analysis; assay type: physicochemical; conditions: buffer, read-out: Therm_solubility
# How it was run: (§2)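 Supernatant diluted 1:2 or 1:10 in 0.1% TFA/MeCN 1:1 and quantified by reversed-phase UPLC at 290 nm against a 7-point calibration (1–100 μM). Mean of two independent experiments, in μM.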
# [11] = target: T1, Potassium voltage-gated channel subfamily A member 3; assay: Inhibition of Kv1.3 in human PBMC derived PHA-activated T-lymphocytes assessed as reduction in intracellular calcium level at 5 uM incubated for 2 hrs by Fluo-4 Ca2+ based flow cytometric analysis; assay type: cell-based; conditions: T-lymphocyte
# How it was run: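 PBMC activated 5 days with PHA, then given compounds at 5 μM for 2 h. Scraped and loaded with Fluo-4 (2 μM) plus anti-CD3-APC at 37 °C for 1 h, washed, and held 30 min at 37 °C with compound (5 μM) before flow cytometry. Fluo-4 MFI of the CD3⁺ gate, 3 replicates, normalized to untreated control; n = 4.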
# T-cell line [12] = assay: Cytotoxicity against human PBMC derived PHA-activated T-lymphocytes assessed as effect on cell viability by trypan blue staining based analysis; assay type: toxicity; conditions: 30 µM
# How it was run: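 PBMC purified by Ficoll gradient with red-cell lysis, seeded at 1.5 × 10⁶ cells/mL in RPMI with 10% heat-inactivated serum and 2 mM L-glutamine. Activated with PHA-L 240 ng/mL alongside compounds at 30 μM. Viability of treated versus untreated cells judged by trypan blue staining.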
# T-cell line [13] = assay: Cytotoxicity against human PBMC derived PHA-activated T-lymphocytes assessed as effect on total cell number at 30 uM incubated for 5 days by bright-field microscopic analysis; assay type: toxicity, cell-based; conditions: 120 h, time 5 day
# How it was run: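 Ficoll-purified PBMC at 1.5 × 10⁶ cells/mL in RPMI/10% heat-inactivated serum/2 mM L-glutamine, stimulated with PHA-L 240 ng/mL and exposed to compounds (30 μM) for 5 days. Cells then counted to give total cell number.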
# T-cell [14] = assay: Inhibition of human PBMC derived PHA-activated T-lymphocytes activation assessed as inhibition of colony formation by measuring reduction in colony forming units at 30 uM incubated for 5 days by bright-field microscopic analysis; assay type: functional, cell-based; conditions: time 5.0 day
# How it was run: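 PBMC at 1.5 × 10⁶ cells/mL treated with compounds (30 μM) together with PHA-L (240 ng/mL) for 5 days in RPMI with 10% heat-inactivated bovine calf serum and 2 mM L-glutamine. After medium removal, wells imaged by bright-field microscopy at 2× and colonies (CFU) counted. Mean ± SD of 3 experiments.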
# T-cell [15] = assay: Induction of cell cycle arrest at G0/G1 phase in human PBMC derived PHA-activated T-lymphocytes assessed as reduction S phase cells at 30 uM measured after 5 days by flow cytometric analysis; assay type: functional, cell-based; conditions: time 5.0 day
# How it was run: (§3)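 PHA-activated PBMC exposed to compounds (30 μM) for 5 days in RPMI/10% heat-inactivated calf serum/2 mM L-glutamine, scraped off and incubated 1 h at 4 °C in the dark. Cell cycle read by flow cytometry and scored as G0/G1 versus cycling (S+G2/M) percentage. Mean ± SD of 3 experiments; unpaired t-test against untreated cells.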
# T-cell [16] = assay: Induction of cell cycle arrest at G0/G1 phase in human PBMC derived PHA-activated T-lymphocytes assessed as reduction G2/M phase cells at 30 uM measured after 5 days by flow cytometric analysis; assay type: functional, cell-based; conditions: time 5.0 day; how it was run: as §3
# [17] = Aqueous solubility of compound; assay type: physicochemical; conditions: buffer; how it was run: as §2
# [18] = target: T1, Potassium voltage-gated channel subfamily A member 3; assay: Inhibition of human Kv1.3 expressed in PHA-activated T-lymphocyte cells assessed as outward current at 1 uM incubated for 1 min by patch clamp electrophysiology method (reference value: 769.2 +/- 199.2 pA); assay type: cell-based
# How it was run: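 Human PBMCs isolated by Ficoll gradient with red-cell lysis, seeded at 1.5 × 10⁶ cells/mL in RPMI with 10% heat-inactivated serum and 2 mM L-glutamine, then stimulated 5 days with PHA-L 240 ng/mL. Whole-cell patch clamp used a bath of (mM) 130 NaCl, 5 KCl, 10 HEPES, pH 7.4 and a pipette of 140 KF, 11 EGTA, pH 7.2. Large cells were selected, and cells with currents ≤500–600 pA were discarded. Outward current was leak-subtracted and compared to control by paired t-test.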
# T1 sequence (P22001 whole entry): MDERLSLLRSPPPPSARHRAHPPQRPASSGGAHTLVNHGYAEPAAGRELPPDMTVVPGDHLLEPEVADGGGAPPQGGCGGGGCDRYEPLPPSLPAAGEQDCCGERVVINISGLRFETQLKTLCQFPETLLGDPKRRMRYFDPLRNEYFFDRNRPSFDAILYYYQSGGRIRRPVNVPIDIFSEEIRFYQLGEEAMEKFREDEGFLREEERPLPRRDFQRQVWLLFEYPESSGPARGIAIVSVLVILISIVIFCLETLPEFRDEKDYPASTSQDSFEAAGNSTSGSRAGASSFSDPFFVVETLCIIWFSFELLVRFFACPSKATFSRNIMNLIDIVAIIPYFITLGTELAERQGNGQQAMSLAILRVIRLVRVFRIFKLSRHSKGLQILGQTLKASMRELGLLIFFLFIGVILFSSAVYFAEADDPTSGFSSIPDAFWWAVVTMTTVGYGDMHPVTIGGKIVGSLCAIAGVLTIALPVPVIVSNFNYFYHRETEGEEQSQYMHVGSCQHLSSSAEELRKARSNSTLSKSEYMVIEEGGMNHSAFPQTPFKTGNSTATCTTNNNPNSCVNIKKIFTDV
smiles,measurement,setting,value
CCCNC(=O)O[C@H]1CC[C@@](CNC(=O)c2ccccc2OC)(c2ccccc2)CC1,inhibition,[1],87.3%
same,inhibition,[2],Active
same,pIC50,T-cell [3],6.47
CCCNC(=O)O[C@H]1CC[C@](CNC(=O)c2ccccc2OC)(c2ccccc2)CC1,inhibition,[1],40.5%
same,inhibition,[2],Active
C=CCNC(=O)O[C@H]1CC[C@@](CNC(=O)c2ccccc2OC)(c2ccsc2)CC1,inhibition,[1],36.2%
same,pIC50,[4],7.43
same,inhibition,[2],Active
COc1ccccc1C(=O)NC[C@]1(c2ccsc2)CC[C@H](N)CC1,inhibition,[1],6.46%
same,inhibition,[2],Active
O=C(NC[C@]1(c2cccs2)CC[C@@H](O)CC1)c1ccoc1,inhibition,[1],0%
same,inhibition,[2],Active
same,inhibition at 5 µM,hERG (KCNH2),21%
COc1ccccc1C(=O)NC[C@]1(c2cccs2)CC[C@@H](O)CC1,inhibition,[1],38.5%
same,inhibition,[2],Active
CNC(=O)O[C@H]1CC[C@@](CNC(=O)c2ccccc2OC)(c2ccsc2)CC1,inhibition,[1],93%
same,pIC50,[5],6.77
same,inhibition,[2],Active
same,inhibition at 5 µM,hERG (KCNH2),19%
O=C(NC[C@]1(c2cccs2)CC[C@H](O)CC1)c1ccoc1,inhibition,[1],65.7%
same,inhibition,[2],Active
CNC(=O)O[C@H]1CC[C@@](CNC(=O)c2ccccc2OC)(c2cccs2)CC1,inhibition,[1],93.8%
same,pIC50,[5],6.33
same,inhibition,[2],Active
O=c1ccc2c(OCCCCOc3ccc(O)cc3)c3ccoc3cc2o1,solubility,[6],0.6 µM
COc1cc(C)ccc1C(=O)NCC1(c2cccs2)CCC(=O)CC1,inhibition,[1],85.6%
same,inhibition,[2],Active
COc1ccccc1C(=O)NCC1(c2ccsc2)CCCC1,pIC50,[7],4.76
O=C1CCC(CNC(=O)c2ccoc2)(c2cccs2)CC1,inhibition,[1],55.3%
same,inhibition,[2],Active
COc1ccccc1C(=O)NC[C@]1(c2cccs2)CC[C@H](O)CC1,inhibition,[1],90.9%
same,pIC50,[5],6.60
same,inhibition,[2],Active
COc1ccccc1C(=O)NCC1(c2ccccc2)CCC(=O)CC1,pIC50,[8],6.59
same,inhibition,[1],87.5%
same,inhibition,[2],Active
same,pIC50,[9],6.51
same,pIC50,T-cell [3],6.00
CNC(=O)O[C@H]1CC[C@](CNC(=O)c2ccccc2OC)(c2cccs2)CC1,inhibition,[1],94.7%
same,pIC50,[5],6.74
same,inhibition,[2],Active
COc1ccccc1C(=O)NC[C@]1(c2ccsc2)CC[C@H](O)CC1,inhibition,[1],97.6%
same,pIC50,[5],6.35
same,pIC50,[4],7.25
same,inhibition,[2],Active
same,solubility thermodynamic at 24 h,[10],72 µM
same,inhibition at 5 µM,hERG (KCNH2),15%
same,inhibition,[11],inactive
same,Activity,T-cell line [12],Non-Toxic
same,Activity,T-cell line [13],Non-Toxic
same,inhibition,T-cell [14],Active
same,Activity,T-cell [15],Active
same,Activity,T-cell [16],Active
O=c1ccc2c(OCCCCOc3ccccc3)c3ccoc3cc2o1,solubility,[17],< 1000 µg/mL
COc1ccccc1C(=O)NC[C@]1(c2ccsc2)CC[C@@H](N)CC1,inhibition,[1],0.65%
same,inhibition,[2],Active
CCCNC(=O)O[C@H]1CC[C@](CNC(=O)c2ccccc2OC)(c2ccsc2)CC1,inhibition,[1],25.5%
same,inhibition,[2],Active
COc1ccc(F)cc1C(=O)NC[C@]1(c2cccs2)CC[C@@H](O)CC1,inhibition,[1],54.9%
same,inhibition,[2],Active
COc1ccc(C)cc1C(=O)NCC1(c2cccs2)CCC(=O)CC1,inhibition,[1],23.3%
same,inhibition,[2],Active
COc1ccc(F)cc1C(=O)NCC1(c2cccs2)CCC(=O)CC1,inhibition,[1],39.1%
same,inhibition,[2],Active
COc1ccccc1C(=O)NCC1(c2ccsc2)CCC(=O)CC1,inhibition,[1],97%
same,pIC50,[5],6.10
same,inhibition,[2],Active
same,solubility thermodynamic at 24 h,[10],400 µM
Clc1ccccc1C(c1ccccc1)(c1ccccc1)n1cccn1,Activity,[18],173 pA
COc1ccc(F)cc1C(=O)NC[C@]1(c2cccs2)CC[C@H](O)CC1,inhibition,[1],66.4%
same,inhibition,[2],Active
COc1ccccc1C(=O)NC[C@]1(c2ccsc2)CC[C@@H](O)CC1,inhibition,[1],78.5%
same,inhibition,[2],Active
CNC(=O)O[C@H]1CC[C@](CNC(=O)c2ccccc2OC)(c2ccsc2)CC1,inhibition,[1],79.6%
same,inhibition,[2],Active
COCCCNC(=O)O[C@H]1CC[C@](CNC(=O)c2ccccc2OC)(c2ccsc2)CC1,inhibition,[1],94.5%
same,pIC50,[5],6.17
same,inhibition,[2],Active
COc1ccccc1C(=O)NCC1(c2cccs2)CCC(=O)CC1,inhibition,[1],95.1%
same,pIC50,[5],5.95
same,inhibition,[2],Active
same,solubility thermodynamic at 24 h,[10],210 µM
COCCCNC(=O)O[C@H]1CC[C@](CNC(=O)c2ccccc2OC)(c2cccs2)CC1,inhibition,[1],91.6%
same,pIC50,[5],6.07
same,inhibition,[2],Active

# Reference: ChEMBL document CHEMBL5625176, “Immunosuppressive effects of new thiophene-based KV1.3 inhibitors” (Eur J Med Chem, 2023)
